PRMT1 inh: blocks human protein arginine methyltransferase 1; Q99873; recombinant PRMT1, activity-based probe fluorescence polarization; inhibition, % at 2.79 µM; 370,000 compounds, 1.3% hits;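 active = inhibition above about 21% made by adding two undisclosed values, limit read from the data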
Target sequence (Q99873 whole entry, looked up): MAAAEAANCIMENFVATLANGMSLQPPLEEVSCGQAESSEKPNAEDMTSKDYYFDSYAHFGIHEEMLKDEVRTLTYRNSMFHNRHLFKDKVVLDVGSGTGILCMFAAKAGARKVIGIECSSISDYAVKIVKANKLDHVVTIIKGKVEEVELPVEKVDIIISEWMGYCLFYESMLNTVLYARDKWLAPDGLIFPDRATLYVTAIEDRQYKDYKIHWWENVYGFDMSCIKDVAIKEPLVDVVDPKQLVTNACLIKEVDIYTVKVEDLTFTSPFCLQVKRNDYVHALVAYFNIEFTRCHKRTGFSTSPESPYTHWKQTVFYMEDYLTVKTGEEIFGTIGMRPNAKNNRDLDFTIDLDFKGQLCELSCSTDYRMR
core dimer inh: HCV core protein dimerization inhibition | TR-FRET GST/Flag-core106 dimerization, 1536-well | inhibition, % at 5 µM | 300,000 compounds, 0.33% hits;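 active = inhibition above the mean of all tested compounds plus 3 SD, set per screening campaign, cut at about 45% in these data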
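assay system = GST-tagged and Flag-tagged HCV core protein residues 1-106 | controls = unlabelled core106 and no-GST-core106 wells | incubation = compound-protein-antibody incubation 4 h at 22.5 °C | probe or stimulus = Eu donor and XL665 acceptor anti-tag antibodies | read-out = % inhibition based on acceptor/donor emission ratio | signal = TR-FRET 671 and 617 nm emission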
APOBEC3G inh: inhibitors of human APOBEC3G DNA deaminase; Q9HC16; recombinant A3G, ssDNA deamination FAM/TAMRA fluorescence; inhibition, % at 20 µM; 330,000 compounds, 0.28% hits; AID 493012;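 active = inhibition of at least 40% at 20 µM, with no more than 30% in the related APOBEC3A deaminase screen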;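 also: plate controls were DMSO wells with A3G for no effect and wells lacking A3G enzyme for full effect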
HCV NS3 hel inh: HCV NS3 helicase inhibition; NS3 helicase DNA unwinding, Cy5 molecular beacon fluorescence; inhibition, % at 10.9 µM; 290,000 compounds, 0.56% hits; AID 1800;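 active = inhibition above the mean of all tested compounds plus 3 SD, set per campaign, cut at about 35% in these data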;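 also: 0% = DMSO wells and 100% = thioflavine S control wells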
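Compound dosing – single dose, 10.9 µM nominal final, DMSO 0.8% final · System – NS3 helicase fragment of HCV · Buffer or medium – MOPS pH 6.5, MgCl2, DTT, Tween20, BSA · Signal – Cy5 beacon fluorescence read at start and 1 h · Also added – annealed dual-labelled DNA beacon duplex, ATP-started · Schedule – 1 h at 25 °C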
APOBEC3A inh: blocks human APOBEC3A ssDNA deamination | P31941 | recombinant A3A, FAM/TAMRA ssDNA deamination fluorescence | inhibition, % at 20 µM | 330,000 compounds, 0.41% hits | AID 493011;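 active = at least 40% inhibition at 20 µM here, with at most 30% in a related deaminase screen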;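 also: plate controls were A3A with DMSO for no effect and wells lacking A3A enzyme for full effect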
ABHD5-PLIN5 inh: ABHD5-PLIN5 protein interaction inhibition. Q00G26+Q8WTS1. Split G. princeps luciferase complementation, luminescence, 4 h. inhibition, % at 4 µM. 360,000 compounds, 0.78% hits. AID 602281;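 active = inhibition above the mean inhibition across every tested compound plus 3 SD, cut at about 22% in these data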;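 also: 0% = DMSO only wells and the 100% control is not disclosed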
Active calls of the source: *; x = no result given. Rows were chosen to be rich in hits. Some 2.9% of all compounds tested hit in one or more screens of this group.

SMILES	PRMT1 inh	core dimer inh	APOBEC3G inh	HCV NS3 hel inh	APOBEC3A inh	ABHD5-PLIN5 inh
CCC(=O)N(CC)C1=C(O)c2ccccc2C(=O)C1=O	53.4*	-9.4	18.0	-5.9	-6.0	-32.6
O=C(CN1C(=O)c2ccccc2S1(=O)=O)c1ccc(O)c(O)c1	4.4	1.4	-2.1	-5.3	-3.8	-2.5
O=C(O)/C=C\C(=O)Nc1ccccc1C#Cc1ccc(Br)cc1	22.0*	41.6	-3.5	-9.1	2.0	-7.7
O=C(CCCCl)Nc1c2c(nn1-c1ccccc1)CSC2	23.1*	-0.5	1.4	6.0	-0.9	0.1
COc1ccccc1NC(=S)NC1CCC(CC2CCC(NC(=S)Nc3ccccc3OC)CC2)CC1 (stereo not drawn)	-3.9	47.6*	-8.4	-3.4	-5.0	-4.5
COC(=O)Cc1nnn2c1[C@H](C)[C@@H](OC)c1cccc(Cl)c1-2	-0.7	x	x	x	x	x
C=C(C)C(=O)N1CC2(CC(c3cccc(NC(=O)/C=C\C=C/C)c3)=NO2)C[C@H]1C(N)=O (stereo partly drawn)	1.5	56.4*	21.5	x	3.4	9.0
CCCCN=C1NN=C(c2ccc3c(c2)OCCO3)CS1	6.2	3.7	-9.2	-18.5	-3.8	-14.2
C(=C\c1ccccc1)/CN1CCN(C(c2cccc3ccccc23)c2nnnn2-c2ccc3c(c2)OCCO3)CC1 (stereo not drawn)	-0.5	x	x	x	x	17.4
Cc1nc2ccccc2n1-c1ccccc1	-1.1	-2.9	-0.3	-0.9	1.9	-3.0
COc1ccc(-c2coc3c(C(=O)Nc4cccnc4)cccc23)c(C)c1	-3.1	x	x	x	x	1.0
COc1ccc(C2C(C(C)=O)=C(C)N=c3s/c(=C\c4cc(C)n(C)c4C)c(=O)n32)c(OC)c1 (stereo not drawn)	-18.5	-6.6	-14.1	0.9	-6.3	6.6
O=C(Cn1c(=O)n(Cc2ccco2)c(=O)c2c3c(sc21)CCCCC3)c1ccccc1	x	72.4*	31.0	25.7	56.9	50.6*
COc1ccc(C2CC(c3cccs3)=NN2C(=O)CSc2nc(=O)n3ccc(C)cc3n2)cc1 (stereo not drawn)	-3.3	48.1*	-3.5	x	-1.6	11.2
Cc1nc(SC2CC(=O)N(c3cc(Cl)cc(Cl)c3)C2=O)nc2c1CCCC2 (stereo not drawn)	24.1*	22.2	-3.8	10.1	-3.4	-6.6
CCn1c(SCC(=O)NC(=O)NCc2ccco2)nc2sc(C)c(C)c2c1=O	12.1	51.2*	31.8	8.7	52.5	15.3
COc1ccc(C(=O)C2CCCN(C(=O)c3ccc(CSC)o3)C2)cc1F (stereo not drawn)	1.6	14.4	-3.9	-9.3	-6.6	-1.7
O=C(N/N=C/c1ccc(F)cc1)c1cc(-c2ccco2)nc2ccccc12	4.4	68.7*	84.8	38.8*	93.2	3.4
CC(=O)Nc1ccc(C(=O)OCC(=O)NC2CCCCCC2)cc1	2.5	x	x	x	x	4.0
S=c1[nH]nc(-c2ccco2)n1-c1ccccc1Cl	-0.2	-3.8	41.8*	3.6	-1.2	-5.4
CCOC(=O)c1c(-c2ccccc2)csc1NC(=O)CSc1nnc(C)s1	-1.8	13.5	-2.5	3.3	1.6	-2.5
COc1ccc(CCNCC(O)Cn2c3ccccc3c3ccccc32)cc1OC (stereo not drawn)	-2.7	3.2	-2.6	-58.8	3.8	22.4*
O=Nc1c(O)[nH]c2ccc(F)cc12	0.2	-8.2	-2.8	10.5	-0.7	5.6
CCC(=O)N(Cc1ccco1)c1nc(C(=O)Nc2ccc(Cl)cc2)c(C)s1	21.3*	15.4	-0.2	33.9	-1.6	11.3
Cc1cc(/C=C2\SC(=O)N(CC(=O)Nc3ccccc3F)C2=O)c(C)n1C	2.0	0.7	-2.8	14.7	-2.7	1.9
CC1CN2C(c3ccc([N+](=O)[O-])cc3)=CSC2=N1 (stereo not drawn)	21.6*	1.1	-8.5	-3.2	-6.9	-7.7
Cc1cc(SC#N)cc(C)c1NC(=O)CCl	15.2	-14.0	-4.5	-3.6	-1.0	-43.6
O=C(O)C1CSC(c2ccc3c(c2)OCO3)N1 (stereo not drawn)	27.3*	-2.9	-0.2	-2.6	3.2	-4.7
C[C@H]1COc2cc(Br)ccc2S(=O)(=O)N1Cc1cn(Cc2ccc(Br)cc2)nn1	0.6	x	x	x	x	x
